Published values of several laboratories.
Compare with care: the assays were run in different laboratories.
Target: Casein kinase I isoform alpha-like (CSNK1A1L, Homo sapiens, UniProt Q8N752)
Sequence (Q8N752 1-337, as in one of the studies): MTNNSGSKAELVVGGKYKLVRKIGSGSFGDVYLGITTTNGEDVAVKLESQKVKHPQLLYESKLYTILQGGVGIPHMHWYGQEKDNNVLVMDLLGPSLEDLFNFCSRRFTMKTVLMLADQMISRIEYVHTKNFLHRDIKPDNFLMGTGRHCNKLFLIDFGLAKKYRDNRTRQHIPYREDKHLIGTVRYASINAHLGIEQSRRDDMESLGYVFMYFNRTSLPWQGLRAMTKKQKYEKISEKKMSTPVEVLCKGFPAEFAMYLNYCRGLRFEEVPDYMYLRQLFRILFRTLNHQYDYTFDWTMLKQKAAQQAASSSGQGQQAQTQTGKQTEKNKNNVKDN

SMILES | test | conditions | remaining binding
F[C@@H]1CCN(c2nccc(-c3cnn4ncccc34)n2)C1 | binding | 1 µM | 100%
Cc1cnc(Nc2ccc(C(=O)N3CCC(N4CCCC4)CC3)cc2)nc1-c1cc2ccccc2s1 | binding, competition with immobilised ligand | 1 µM | 100%
CNC(=O)Nc1ccc2c(c1)CC[C@@]21OC(=O)N(CC(=O)N(Cc2ccc(F)cc2)[C@@H](C)C(F)(F)F)C1=O | cell-free assay, competition with immobilised ligand | 1 µM | 88%
CCN1CCN(Cc2ccc(C(=O)Nc3ccc(C)c(Oc4ccc5c(c4)CC(=O)N5)c3)cc2C(F)(F)F)CC1 | binding, competition with immobilised ligand | 1 µM | 100%
CCCOc1ccc([C@@H]2[C@@H](C(=O)O)[C@H](c3ccc4c(c3)OCO4)CN2CC(=O)Nc2c(CC)cccc2CC)cc1 | cell-free assay, competition with immobilised ligand | 1 µM | 94%
CN(CCCC(F)(F)F)c1nccc(-c2cnn3ncccc23)n1 | binding | 1 µM | 91%
Nc1ncc2c(n1)-c1c([nH]c3ccc(C#CC4CC4)cc13)CCCC2 | binding, competition with immobilised ligand | 1 µM | 99%
N[C@@H]1CCN(c2nccc(-c3cnn4ncccc34)n2)C1 | binding | 1 µM | 100%
O=C(NCC1CCOCC1)c1n[nH]cc1NC(=O)c1c(F)cccc1F | binding, competition with immobilised ligand | 1 µM | 85%
C[C@H](c1ccnc(Nc2nc3ccc(-c4cc(N(C)C)ncn4)cc3[nH]2)c1)N1CCN(C(=O)CC(F)(F)F)CC1 | cell-free assay, competition with immobilised ligand | 0.1 µM | 94%
FC(F)(F)Oc1cccc(-c2cnc3ccc(-c4ccncc4)nn23)c1 | cell-free assay, competition with immobilised ligand | 5 µM | 90%
CN(C)c1ncc(F)c(-c2cnn3ncccc23)n1 | binding | 1 µM | 100%
O=C(NCCCN1CCOCC1)c1ccc(Nc2ncc(Cl)c(-c3ccc(Cl)s3)n2)cc1 | binding, competition with immobilised ligand | 1 µM | 100%
COc1ccnn2ncc(-c3ccnc(N(C)C)n3)c12 | binding | 1 µM | 91%
Cc1nccc(COC(=O)N2C[C@@H]3[C@@H](CNC(=O)c4ccc5[nH]nnc5c4)[C@@H]3C2)n1 | cell-free assay, competition with immobilised ligand | 1 µM | 100%
C[C@H]1CCN(c2nccc(-c3cnn4ncccc34)n2)C1 | binding | 1 µM | 100%
COc1ccc2c(c1)O[C@H](c1ccc(OC)c(OC)c1)C[C@@H]2NC(=O)C1(c2ccc3c(c2)OC(F)(F)O3)CC1 | cell-free assay, competition with immobilised ligand | 1 µM | 100%
O=C(c1ccc(Nc2ncc(Cl)c(-c3ccc(Cl)s3)n2)cc1)N1CCC(N2CCCC2)CC1 | binding, competition with immobilised ligand | 1 µM | 100%
COc1ncc2cc3ccccc3nc2c1C#N | cell-free assay, competition with immobilised ligand | 5 µM | 100%
CN(C(=O)c1ccccc1)c1cc(N(C)c2ccc3c(c2)CCc2ccc(C(=O)NCCN4CCOCC4)cc2C3=O)ccc1F | cell-free assay, competition with immobilised ligand | 1 µM | 100%
COc1cnc(Nc2cccc(S(N)(=O)=O)c2)nc1N1CCN(c2ccccc2)C(=O)C1 | binding, competition with immobilised ligand | 1 µM | 100%
